RAM network inh – blocks the yeast RAM network; inhibition, % at 50 µM; 1.8% of 190,000 active; S. cerevisiae dse1pr::URA3 reporter, 5-FOA growth OD615, 2 d; analog-sensitive cbk1-as2 kinase mutant strain; AID 868;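 active = inhibition above a set limit, 3 SD over mean compound inhibition, cut at about 8.4% in these data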;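 also: 0% = DMSO-only wells with no growth and 100% = 10 µM 1-NA-PP1 full growth; inhibition rescues growth on 5-FOA so higher OD means more RAM inhibition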
p-CIP stab down – lowers stability of the mouse p/CIP coactivator protein. F442A p/CIP-EGFP cells, EGFP fluorescence, 16 h. AID 1984. Q05BA5. decrease of EGFP signal, % at 10 µM. 0.01% of 290,000 active;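 active = EGFP signal decrease of at least 30% at 10 µM or well 3 SD below plate mean, unless failing retest; inactive = the rest, including hits failing retest or dose response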
Dynein cargo inh – blocks dynein driven cargo transport along microtubules | 3617.4 mouse cells, GR-EGFP nuclear translocation imaging; test concentration mostly 20 µM; stimulated with dexamethasone, 1 µM; hits give low values | z-score, hits read low | 0.47% of 220,000 active | AID 1381;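 active = plate z-score of nuclear minus cytoplasmic receptor signal below a set negative limit, without overly bright fluorescence or cell loss, cut at about -3.5 in these data, passing the limit was not always enough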;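 also: z-score of nuclear minus cytoplasmic ring GR-EGFP intensity difference per well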
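Buffer or medium: tet-free medium with charcoal-stripped serum / Also added: dexamethasone agonist, 1.0 µM final, for 30 min / Timing: induction 48 h, compound 1 h, agonist 30 min / Measured by: high-content fluorescence imaging after fixation / Read-out: nuclear-to-cytoplasmic GR-EGFP distribution per well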
NCF1 inh – blocks human p47phox regulatory protein of NADPH oxidases; P14598; p47phox/p22phox peptide binding, fluorescence polarization, 2 h; inhibition, % at 24.7 µM; 0.53% of 220,000 active; AID 1274;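 active = inhibition above about 30%, limit read from the data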;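 also: 0% = p47phox with labelled peptide and 100% = labelled peptide alone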
RAM efflux-def – RAM network inhibitors in efflux-deficient yeast; max inhibition, %; AID 1305; S. cerevisiae efflux-deficient reporter strain, 5-FOA growth OD615, 2 days; shares compounds with RAM network inh; 1,200 tested, under 10 active; call rule not given here;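 also: plate controls were vehicle for no effect and reference inhibitor for full effect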
* = called active by the depositor; nt = not tested or not shown. Compounds with a hit are over-represented: about 1.9% of the library has one in this group of screens.

SMILES	RAM network inh	p-CIP stab down	Dynein cargo inh	NCF1 inh	RAM efflux-def
COCCNC(=O)C(c1ccc(F)cc1)N(C(=O)CCC(=O)Nc1nccs1)c1ccc(C)cc1 (stereo not drawn)	12*	-1	-0.44	-2	2
CC(C)(C)c1ccc(C(=O)NCC(=O)N/N=C/c2cccnc2)cc1	nt	6	nt	nt	nt
O=C(/C=C/c1ccccc1)N1CCN(c2cccc(Cl)n2)CC1	12*	-5	0.77	-1	4
CCOc1cc(/C=N/Nc2nc(Nc3ccccc3)nc(N3CCCCC3)n2)ccc1OCC(=O)O	19*	8	0.76	-19	8
COC(=O)c1sccc1-c1ccc(C(=O)Nc2ccccc2)o1	4	-9	-0.17	-19	nt
Cc1csc(CN(C)C(=O)CC2C(=O)NCCN2Cc2ccc(F)cc2Cl)n1 (stereo not drawn)	nt	-14	nt	nt	nt
O=C(Nc1ccc2[nH]ncc2c1)c1ccccc1Cl	nt	-7	nt	nt	nt
CC1CCCC(C)N1CC(O)COCc1ccccc1 (stereo not drawn)	nt	-6	nt	nt	nt
COc1ccnc(N2CCN(c3cccc(C(F)(F)F)c3)CC2)c1C#N	5	-2	-0.76	-6	nt
CCN(CC)c1ccc(C(=O)O)cc1	1	-3	1.2	-4	nt
C/C(=N\NC(=O)c1ccc(Cl)cc1)c1ccc2[nH]ccc2c1	nt	-2	nt	nt	nt
CCC(C)(C(=O)NC1CCCC1)N(Cc1cccs1)C(=O)c1ccccn1 (stereo not drawn)	1	7	-0.15	-15	nt
CCCCCCOc1ccc(NC(=O)CC2C(=O)N(CC)C(=S)N2Cc2ccco2)cc1 (stereo not drawn)	17*	0	1	-14	3
Cc1cc(C)c(C(=O)CC(=O)c2ccccc2Cl)c(O)c1	nt	-11	nt	nt	nt
CCCCOc1ccc(C(=O)N/C(=C\c2cccc([N+](=O)[O-])c2)C(=O)OCc2ccco2)cc1	11*	12	0.27	-14	2
COc1ccccc1CCC(=O)NCCCn1ccc2ccccc21	nt	0	nt	nt	nt
O=c1ccc(/C=C/c2ccccc2)nn1Cc1ccc(Cl)cc1Cl	13*	10	0.48	-13	2
O=C(CSc1ccccc1)N(c1ccc(Br)cc1)c1nccs1	12*	3	-0.14	-15	1
Cc1ccc(S(=O)(=O)NCc2ccc(C(=O)N3CCN(Cc4ccccc4)CC3)cc2)cc1	2	-15	0.12	-13	nt
CCSC1=N/C(=C/c2ccsc2)C(=O)N1c1ccccc1	12*	11	0.43	-8	3
CCSC1=N/C(=C\c2cccnc2)C(=O)N1c1ccccc1	0	-11	-0.74	-10	nt
Cc1cccc(OCC(=O)O/N=C(\N)Cc2ccc([N+](=O)[O-])cc2)c1	18*	1	1.8	0	2
COC(=O)c1cc(=O)n(CCc2ccccc2)c(=Nc2ccc(F)cc2)s1	12*	-3	-3.3	-5	5
CN1C(=O)/C(=C/c2ccccc2OCc2cccc(F)c2)NC1=S	11*	-1	-0.042	-5	2
Fc1ccc(-c2csc3ncnc(Cl)c23)cc1	2	-12	-2.8	-9	nt
SMILES	RAM network inh	p-CIP stab down	Dynein cargo inh	NCF1 inh	RAM efflux-def
CCOC(=O)CNc1ncc(C(F)(F)F)cc1Cl	1	0	-1.4	-6	nt
Cc1cc(C)c(NC(=O)COC(=O)c2cccc3c2C(=O)c2ccccc2C3=O)c(C)c1	4	-8	-0.083	-13	nt
Cc1[nH]n(-c2ccccc2)c(=O)c1N=Nc1ccccc1	13*	8	0.39	-8	2
Clc1cccc(Cl)c1CSc1nnc(-c2sccc2-n2cccc2)o1	17*	3	-0.25	-14	3
CCC(CC)COC(=O)C(C#N)c1nc2ccccc2nc1N1CCOCC1 (stereo not drawn)	16*	-20	-0.59	-12	4
CCC(=O)Nc1ccccc1C(=O)OCC(=O)c1ccccc1	0	6	-0.013	-7	nt
CC(C)OC(=O)/C(C#N)=C/c1cn(Cc2ccccc2)c2ccccc12	16*	-1	-0.44	-7	6
COc1ccc2c(C)cc(SCC(=O)c3ccc4c(c3)OCO4)nc2c1	12*	-10	0.21	-110	5
Cc1c(C(=O)N2CCN(Cc3ccccc3)CC2)oc2c1C(=O)CCC2	nt	5	nt	nt	nt
O=[N+]([O-])c1ccccc1OCc1nc(-c2cccs2)no1	2	5	-0.67	-7	nt
Cn1c(/C=C/c2ccc(Br)cc2)c([N+](=O)[O-])c(=O)n(C)c1=O	nt	-6	nt	nt	nt
O=C(CSc1nnc(CNC(=O)c2cccs2)o1)Nc1ccccc1C(F)(F)F	nt	4	nt	nt	nt
N#Cc1ccsc1NC(=O)COC(=O)CCCSc1nc2ccccc2s1	15*	-23	2.9	-58	3
COC(=O)CSc1nc(N2CCCCC2)c2c(c1C#N)CCCC2	14*	-10	-0.0067	-13	1
CCOC(=O)c1cnn(-c2ccccc2)c1-n1cccc1C(=O)C(=O)Nc1ccccc1C(F)(F)F	14*	-14	1.4	-25	3
CC(=O)Nc1ccc(S(=O)(=O)N(C)Cc2cnn(C)c2)cc1	nt	0	nt	nt	nt
CCc1ccc(NC(=O)C2CCN(S(=O)(=O)c3ccc4[nH]c(=O)ccc4c3)CC2)cc1	nt	1	nt	nt	nt
CCOc1cc(C2NN=C(c3ccccc3)S2)ccc1OCc1ccc(F)cc1 (stereo not drawn)	12*	3	-1.1	-10	3
COc1ccc(-c2nnc(SCC(=O)NCc3cccs3)n2C)cc1	1	0	-0.61	-11	nt
CC(C)(C)OC(=O)N1CCC(C(=O)N[C@@H](Cc2ccccc2)C(=O)O)(c2ccccc2)CC1	0	-4	0.56	9	nt
CC1(C)C(C=C(Cl)Cl)C1C(=O)Nc1ccc([N+](=O)[O-])cc1 (stereo not drawn)	11*	-6	0.21	-12	2
COc1ccc(C(C(=O)NCc2ccc(F)cc2)N(C(=O)c2csnn2)C2CC2)cc1 (stereo not drawn)	nt	-12	nt	nt	nt
O=C(CN(C(=O)CSc1nnc(COc2ccccc2)o1)c1ccc(F)cc1)NC1CCCC1	15*	-16	2.3	-6	2
CC(C)COC(=O)/C(C#N)=C/c1cn(Cc2ccccc2)c2ccccc12	19*	0	-0.42	-9	11
CC(C)C[C@H](NC(=O)c1nc[nH]c1C(=O)N[C@@H](CC(C)C)C(=O)OCc1ccccc1)C(=O)OCc1ccccc1	nt	2	nt	nt	nt

Screens as filed in PubChem.
